System: serine hydrolases in the HeLa cell membrane protein fraction
Test: ABPP-SILAC identification of serine hydrolase targets in cells
Format: cell-based
Conditions: 20 μM, 4 h, FP-biotin probe
Procedure, shortened: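 Intact HeLa cells were cultured with test compound at 20 μM or DMSO control for 4 h. Membrane proteins were then isolated and labelled with FP-biotin probe for ABPP-SILAC. The read-out is the light/heavy ratio per serine hydrolase: 1 means no inhibition and 0 means complete inhibition. Two independent replicates were run.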

| Compound | selectivity/sensitivity profile against serine hydrolases |
| --- | --- |
| O=C(N1CCCCC1)n1cccn1 [compound 10] | more selective nature |
| N#Cc1cnn(C(=O)N2CCCCC2)c1 [compound 12] | more sensitive nature |

Source: article PMC4130767 (Bioorganic & medicinal chemistry letters, 2014)
